The values below come from PubChem BioAssay.

The structures appear in SMILES notation. The source made the active and inactive calls.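 Rule for the calls, unless noted: active = Her2 level under about 52% in both replicate screens, with viability over 70% of control (limit read from the data); inconclusive = Her2 under the limit in one screen only, or viability under 70%; inactive = Her2 level above the set limit.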

Assay [1] in a line: Her2 expression decrease, cell viability multiplex – SKBR3 breast tumor cells, AlphaScreen, ATP viability, primary screen (AID 461).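 For Her2 level: lower value means less Her2 protein in the cells.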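 For viability: percent of carrier control wells set as 100% viability.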 The note with it: SKBR3 Her2 protein level, 18-24 h, measured here: SKBR3 viability, ATP luminescence, at 10 µM. On the technique in general: Alpha assays give light when donor and acceptor beads are brought close together.
For assay [2], the target named is Receptor tyrosine-protein kinase erbB-2 (Homo sapiens) (UniProt P04626). The assay is described as above. The note with it: 18-24 h, at 10 µM, stronger effect = lower value.
Sequence of Receptor tyrosine-protein kinase erbB-2 (Homo sapiens) (P04626 whole entry, looked up): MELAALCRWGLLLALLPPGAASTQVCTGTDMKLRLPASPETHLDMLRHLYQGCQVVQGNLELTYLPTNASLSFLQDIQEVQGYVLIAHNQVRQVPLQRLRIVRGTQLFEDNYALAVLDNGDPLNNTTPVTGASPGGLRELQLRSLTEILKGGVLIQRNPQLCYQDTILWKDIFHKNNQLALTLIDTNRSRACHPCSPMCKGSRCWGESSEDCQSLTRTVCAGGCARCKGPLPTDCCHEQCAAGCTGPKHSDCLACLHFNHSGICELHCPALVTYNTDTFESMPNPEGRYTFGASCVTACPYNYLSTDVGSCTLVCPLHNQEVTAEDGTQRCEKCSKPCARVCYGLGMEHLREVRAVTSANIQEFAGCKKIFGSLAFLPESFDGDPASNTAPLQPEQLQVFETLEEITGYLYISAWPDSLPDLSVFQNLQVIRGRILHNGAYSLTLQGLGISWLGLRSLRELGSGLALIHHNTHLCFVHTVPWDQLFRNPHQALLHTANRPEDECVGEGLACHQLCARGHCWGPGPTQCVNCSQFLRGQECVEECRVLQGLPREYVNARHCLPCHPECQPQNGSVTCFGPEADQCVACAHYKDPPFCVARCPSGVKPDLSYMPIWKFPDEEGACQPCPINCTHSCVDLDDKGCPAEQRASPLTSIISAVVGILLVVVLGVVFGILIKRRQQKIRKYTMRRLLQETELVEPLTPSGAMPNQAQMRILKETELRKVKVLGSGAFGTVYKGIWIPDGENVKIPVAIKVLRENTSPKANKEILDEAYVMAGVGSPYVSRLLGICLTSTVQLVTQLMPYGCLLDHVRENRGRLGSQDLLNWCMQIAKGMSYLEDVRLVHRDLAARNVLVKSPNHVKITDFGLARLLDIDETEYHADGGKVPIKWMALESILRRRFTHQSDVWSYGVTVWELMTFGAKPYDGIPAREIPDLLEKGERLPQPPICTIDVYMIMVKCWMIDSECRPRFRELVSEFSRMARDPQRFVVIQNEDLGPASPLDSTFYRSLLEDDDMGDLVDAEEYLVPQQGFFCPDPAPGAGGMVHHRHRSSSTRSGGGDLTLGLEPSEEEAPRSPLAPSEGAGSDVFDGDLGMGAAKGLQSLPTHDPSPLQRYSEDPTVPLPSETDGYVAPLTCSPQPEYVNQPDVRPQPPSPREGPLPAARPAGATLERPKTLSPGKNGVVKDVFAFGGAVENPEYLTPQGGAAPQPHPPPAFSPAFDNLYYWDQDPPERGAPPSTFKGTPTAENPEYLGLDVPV
The nature of assay [3]: reduced viability of SK-BR-3 breast cancer cells – cell-based, 24 h, human, pilot screen (AID 572;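 active = viability at or below 10% of carrier control in both of two separate runs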;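 note: compound exposure lasted between 18 and 24 h rather than exactly 24 h; 100% = carrier-treated control wells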). The note with it: SK-BR-3 viability, CellTiter-Glo luminescence, at 10 µM, stronger effect = lower value.
Assay [4] can be described thus: HUVEC growth inhibition – cell-based, human, primary screen (AID 575;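 active = viability at or below 30% in both replicate assays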;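 note: 100% = median of untreated cell wells with 0.1% DMSO on each plate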). To be noted: HUVEC proliferation, CellTiter-Glo luminescence, 72 h; at 10 µM; stronger effect = lower value. The essentials:
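System: primary human umbilical vein endothelial cells; Quantity: 1250 endothelial cells in each well; Buffer or medium: supplemented EBM, 2% fetal bovine serum; Doses: one dose, 10 µM final, 0.1% DMSO; Incubation: 72 h compound incubation; Technique: ATP-based CellTiter-Glo luminescent read; Evaluation: percent of median DMSO-control luminescence; Controls: vehicle and MePR control wells.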
A general note: ATP-based viability assays read luminescence as a measure of living cells.

The nature of assay [5]: H69AR cell proliferation blockers – human, duplicate replicates, primary screen (AID 580;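 active = viability at or under a set limit in both replicates, limit being median viability minus 3 SD, cut at about 48% in these data, passing the limit was not always enough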;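 note: 100% = mean luminescence of untreated wells and 0% = no signal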). To be noted: H69AR lung tumor cells viability, ATP luminescence, 72 h; at 10 µM; stronger effect = lower value.
Assay [6] in a line: MRP1 drug-resistance reversers in H69AR cells – cell-based, doxorubicin co-treatment, pilot screen (AID 601;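 active = viability loss from added drug above about 55%, and viability with drug at most 40%, in both replicates, limit read from the data, passing the limit was not always enough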). The note with it: CellTiter-Glo, 72 h, at 10 µM; for differential viability (reversal): stronger effect = higher value.
Assay [7] can be described thus: yeast transport mutant growth inhibition pilot in 384-well plates, post-Golgi transport modulator project (AID 636; in the data active = inhibition above about 31%). To be noted: absorbance 615 nm, about 18 h, stronger effect = higher value.
Assay [8] can be described thus: growth suppression of yeast trafficking mutant, preliminary HTS, modulators of trafficking downstream of Golgi apparatus project, 1536-format plate, OD 615 nm (AID 637; in the data active = inhibition above about 30%). The note with it: yeast transport mutant growth, absorbance 615 nm, 18 h; stronger effect = higher value.
The mark [9] stands for this setting: H69AR cells + 2 uM doxorubicin, measured here: viability with 2 uM doxorubicin, stronger effect = lower value.
Setting [10] is: H69AR cells, compound alone cytotoxicity.

By viability is commonly meant a read-out of living cells in per cent, often relative to untreated cells. In general, inhibition refers to the drop in the measured response relative to a control, in per cent. On to `Cc1ccccc1N(C)S(=O)(=O)c1ccc2[nH]cc(C(=O)NCC3CCCO3)c(=O)c2c1` (stereo not given), for which the viability in assay [1] is 83%; in assay [3] it was 83% (inactive); in assay [4] it was 90.1% (inactive); in assay [5], 91.7% (inactive); in assay [6] (setting [9]), 87.5%; in assay [6] (setting [10]) it was 91.7%. Moreover, the Her2 level in assay [2] is 71% (inactive). Moreover, in assay [6] (H69AR cells + 2 uM doxorubicin), the differential viability (reversal) is 4.24% (inactive). The inhibition in assay [7] is -4.61% (inactive); in assay [8] it was 0.17% (inactive).

Turning to `CC1CCCCC1NC(=O)Cn1nnc(-c2ccc(Cl)cc2)n1` (stereo not given), the viability in assay [1] is 86%; in assay [3], 86% (inactive); in assay [4] it was 72.7% (inactive); in assay [5] it was 91.9% (inactive); in assay [6] (setting [9]), 77.3%; in assay [6] (setting [10]), 91.9%. Besides, in assay [2], the Her2 level is 92.5% (inactive). For the same compound, the differential viability (reversal) in assay [6] (H69AR cells + 2 uM doxorubicin) is 14.6% (inactive). Also, the inhibition in assay [7] was -1.3% (inactive); in assay [8] it was -5.4% (inactive).

With `COC(=O)c1sccc1NC(=O)c1csc(C)c1`, the viability was 87% in assay [1]; 87% (inactive) in assay [3]; 60.8% (inactive) in assay [4]; 69.1% (inactive) in assay [5]; 67.1% in assay [6] (setting [9]); 69.1% in assay [6] (setting [10]). For the same compound, the Her2 level in assay [2] was 20% (active). Moreover, the differential viability (reversal) in assay [6] (H69AR cells + 2 uM doxorubicin) is 2.06% (inactive). The figures for the inhibition in assay [7] and in assay [8] were -3.64% (inactive) and -0.66% (inactive), respectively.

Consider `COC(=O)c1ccccc1NC(=O)CSc1nnnn1C1CCCCC1`, for which the viability in assay [1] was 120%; in assay [3] it was 120% (inactive); in assay [4] it was 81.2% (inactive); in assay [5], 85.9% (inactive); in assay [6] (setting [9]), 85%; in assay [6] (setting [10]), 85.9%. Also, the Her2 level in assay [2] was 112% (inactive). In addition, in assay [6] (H69AR cells + 2 uM doxorubicin), the differential viability (reversal) was 0.925% (inactive). Also, the inhibition is -5.6% (inactive) in assay [7] and -2.26% (inactive) in assay [8].

With `CS(=O)(=O)c1ccc2nc(NC(=O)C3C4C=CC(C4)C3C(=O)O)sc2c1` (stereo not given), the viability in assay [1] was 96%; in assay [3], 96% (inactive); in assay [4] it was 101% (inactive); in assay [5], 104% (inactive); in assay [6] (setting [9]) it was 90.3%; in assay [6] (setting [10]), 104%. Also, in assay [2], the Her2 level is 154% (inactive). Further, the differential viability (reversal) in assay [6] (H69AR cells + 2 uM doxorubicin) was 13.3% (inactive). Moreover, the inhibition in assay [7] was -2.5% (inactive); in assay [8], -12.8% (inactive).

`CCCOc1ccc([C@@H]2C3CN(C(=O)OCC)CC=C3C(C#N)=C(N)C2(C#N)C#N)cc1OC` (stereo not given in full): the viability in assay [1] was 88%; in assay [3], 88% (inactive); in assay [4] it was 85.2% (inactive); in assay [5], 63.4% (inactive); in assay [6] (setting [9]) it was 75.2%; in assay [6] (setting [10]), 63.4%. Also, in assay [2], the Her2 level is 40% (active). Also, in assay [6] (H69AR cells + 2 uM doxorubicin), the differential viability (reversal) was -11.8% (inactive). The inhibition in assay [7] is -7.03% (inactive); in assay [8], 0% (inactive).

Take `CC(c1ccccc1)N1C(=O)c2ccc(C(=O)NCc3ccco3)cc2C1=O` (stereo not given): the viability in assay [1] was 104%; in assay [3] it was 104% (inactive); in assay [4], 93.6% (inactive); in assay [5], 95.7% (inactive); in assay [6] (setting [9]), 90.1%; in assay [6] (setting [10]) it was 95.7%. Moreover, the Her2 level in assay [2] is 84% (inactive). For the same compound, in assay [6] (H69AR cells + 2 uM doxorubicin), the differential viability (reversal) was 5.55% (inactive). In addition, the inhibition is -3.16% (inactive) in assay [7] and -4.92% (inactive) in assay [8].

`COc1cccc(NC(=O)CN2CCN(c3ccccc3F)CC2)c1`: the viability in assay [1] is 90%; in assay [3], 90% (inactive); in assay [4] it was 107% (inactive); in assay [5] it was 94.9% (inactive); in assay [6] (setting [9]) it was 93.1%; in assay [6] (setting [10]), 94.9%. In assay [2], the Her2 level was 88.5% (inactive). Moreover, the differential viability (reversal) in assay [6] (H69AR cells + 2 uM doxorubicin) is 1.8% (inactive). Also, the inhibition is -4.4% (inactive) in assay [7] and 35.6% (active) in assay [8].

With `CCOc1ccc(CSC(CC(=O)O)C(=O)O)cc1` (stereo not given), the viability in assay [1] is 90%; in assay [3], 90% (inactive); in assay [4] it was 84.1% (inactive); in assay [5], 84.2% (inactive); in assay [6] (setting [9]), 86.8%; in assay [6] (setting [10]), 84.2%. Also, the Her2 level in assay [2] was 83.5% (inactive). Besides, in assay [6] (H69AR cells + 2 uM doxorubicin), the differential viability (reversal) was -2.67% (inactive). The results for the inhibition in assay [7] and in assay [8] were -3.29% (inactive) and 0.55% (inactive), respectively.

As to `CCN1CCN(c2c(Cl)cccc2NC(=O)c2ccco2)CC1`, the viability in assay [1] was 67.5%; in assay [3] it was 67.5% (inactive); in assay [4], 98.1% (inactive); in assay [5] it was 97.5% (inactive); in assay [6] (setting [9]), 90.1%; in assay [6] (setting [10]) it was 97.5%. Besides, the Her2 level in assay [2] is 88% (inactive). Besides, the differential viability (reversal) in assay [6] (H69AR cells + 2 uM doxorubicin) was 7.33% (inactive). In addition, the values for the inhibition in assay [7] and in assay [8] were -3.33% (inactive) and -0.32% (inactive), respectively.

Take `O=C1CCNc2cc3ccccc3cc21`: the viability in assay [1] is 73.5%; in assay [3] it was 73.5% (inactive); in assay [4], 61.7% (inactive); in assay [5] it was 70.5% (inactive); in assay [6] (setting [9]), 70%; in assay [6] (setting [10]) it was 70.5%. Further, the Her2 level in assay [2] is 84% (inactive). In addition, the differential viability (reversal) in assay [6] (H69AR cells + 2 uM doxorubicin) was 0.425% (inactive). The inhibition in assay [7] was -8.9% (inactive); in assay [8] it was 1.27% (inactive).

With `COc1ccccc1Nc1nc(N)nc(CN2CCN(c3ccccc3F)CC2)n1`, the viability is 96% in assay [1]; 96% (inactive) in assay [3]; 98.9% (inactive) in assay [4]; 81.3% (inactive) in assay [5]; 90% in assay [6] (setting [9]); 81.3% in assay [6] (setting [10]). Further, the Her2 level in assay [2] was 120% (inactive). Further, the differential viability (reversal) in assay [6] (H69AR cells + 2 uM doxorubicin) was -8.69% (inactive). Besides, the inhibition was 1.71% (inactive) in assay [7] and 11.5% (inactive) in assay [8].

As to `CCCn1c(SCC(=O)N2CCc3ccccc3C2)nc2c1c(=O)n(C)c(=O)n2C`, the viability is 78.5% in assay [1]; 78.5% (inactive) in assay [3]; 91.2% (inactive) in assay [4]; 84.9% (inactive) in assay [5]; 81.9% in assay [6] (setting [9]); 84.9% in assay [6] (setting [10]). Also, in assay [2], the Her2 level was 128% (inactive). In addition, the differential viability (reversal) in assay [6] (H69AR cells + 2 uM doxorubicin) was 2.96% (inactive). In addition, the inhibition was 0.26% (inactive) in assay [7] and 9% (inactive) in assay [8].

Regarding `COc1cc(Br)cc(/C=N/c2ncn[nH]2)c1O`, the viability in assay [1] was 134%; in assay [3], 134% (inactive); in assay [4] it was 35.2% (inactive); in assay [5] it was 86.6% (inactive); in assay [6] (setting [9]), 104%; in assay [6] (setting [10]) it was 86.6%. Also, the Her2 level in assay [2] was 89% (inactive). In addition, in assay [6] (H69AR cells + 2 uM doxorubicin), the differential viability (reversal) is -17.5% (inactive). Besides, the results for the inhibition in assay [7] and in assay [8] were -4.81% (inactive) and -3.44% (inactive), respectively.

For `CCOc1ccc(-n2cc(C(=O)N3CCN(C)CC3)c3cc(OC)c(OC)cc3c2=O)cc1`, the viability in assay [1] was 87%; in assay [3], 87% (inactive); in assay [4], 103% (inactive); in assay [5] it was 97.1% (inactive); in assay [6] (setting [9]) it was 110%; in assay [6] (setting [10]), 97.1%. Also, in assay [2], the Her2 level was 104% (inactive). In addition, the differential viability (reversal) in assay [6] (H69AR cells + 2 uM doxorubicin) was -12.4% (inactive). Also, the inhibition in assay [7] is 1.62% (inactive); in assay [8] it was -0.16% (inactive).

For the compound `Cc1nc(SCC#N)c2c(C)c(C)sc2n1`, the viability is 128% in assay [1]; 128% (inactive) in assay [3]; 98.6% (inactive) in assay [4]; 98.4% (inactive) in assay [5]; 88.6% in assay [6] (setting [9]); 98.4% in assay [6] (setting [10]). In addition, the Her2 level in assay [2] was 107% (inactive). Further, the differential viability (reversal) in assay [6] (H69AR cells + 2 uM doxorubicin) was 9.83% (inactive). Besides, the inhibition was -5.33% (inactive) in assay [7] and -0.65% (inactive) in assay [8].
